APJ antagonist – antagonists of human apelin receptor APJ, primary screen, CHO-K1 cells, beta-arrestin complementation, luminescence; P35414; inhibition, % at 20 µM; 330,000 tested, 0.32% active;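 active = inhibition above about 40% at 20 µM, limit read from the data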;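 note: cells challenged with 10 nM apelin-13 agonist together with compound; plate controls were apelin-13 plus DMSO wells for no effect and DMSO wells lacking apelin-13 for full effect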
Target sequence (P35414 whole entry, looked up): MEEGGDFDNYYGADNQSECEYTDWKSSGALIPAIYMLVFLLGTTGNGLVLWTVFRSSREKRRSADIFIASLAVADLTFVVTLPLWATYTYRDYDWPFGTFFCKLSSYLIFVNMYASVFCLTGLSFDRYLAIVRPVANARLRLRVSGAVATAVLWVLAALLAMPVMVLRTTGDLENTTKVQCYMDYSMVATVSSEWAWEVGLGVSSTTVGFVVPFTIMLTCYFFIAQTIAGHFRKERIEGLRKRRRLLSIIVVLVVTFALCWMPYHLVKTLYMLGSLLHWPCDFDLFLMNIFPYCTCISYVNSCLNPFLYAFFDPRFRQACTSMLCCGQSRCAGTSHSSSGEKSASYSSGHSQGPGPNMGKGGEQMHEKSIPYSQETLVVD
CXCR6 block – CXCR6 receptor inhibitors, primary screen, cell-based, beta-arrestin, luminescence, CHO-K1 PathHunter, 1536-well. inhibition, % at 20 µM. 360,000 tested, 0.36% active. AID 602244, 2012; in the data active = inhibition above about 34%, passing the limit was not always enough;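 note: antagonist mode with CXCL16 agonist at 10 nM final; 0% = 10 nM CXCL16 with DMSO and 100% = unstimulated wells without agonist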
CCR6 antag – CCR6 receptor antagonists, primary screen, cell-based, CHO-K1, luminescence, beta-arrestin, uHTS | C-C chemokine receptor type 6 (Homo sapiens), P51684 | CHO-K1 CCR6 PathHunter beta-arrestin, CCL20-stimulated | inhibition, % at 20 µM | 340,000 tested, 0.49% active;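 active = compounds whose inhibition of the agonist-driven luminescence signal at 20 µM reaches about 50%, limit read from the data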;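 note: cells stimulated with CCL20 at 14 nM final; plate controls were DMSO with CCL20 for no effect and DMSO without agonist for full effect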
APJ agonist – agonists of human apelin receptor APJ, primary screen, CHO-K1 cells, PathHunter beta-arrestin, luminescence; P35414; 0% DMSO wells, 100% apelin; activation, % at 20 µM; 330,000 tested, 0.11% active;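 active = activation more than six SD over the plate average, tested at 20 µM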;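 note: 0% = DMSO alone and 100% = apelin-13 at 10 nM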
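Test system – PathHunter CHO-K1 APJ (AGTRL-1) beta-arrestin reporter cells · Input – 1000 cells/well · Compound – single test compound dose, 20 µM final, 1% DMSO · Times – compound stimulation 90 min at 25 °C, detection 60 min · Technique – beta-gal luminescence · Read-out basis – APJ–arrestin association signal · Control set – negative DMSO alone, positive Apelin-13 at 10 nM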
EBI2 antag – EBI2 receptor antagonists, beta-arrestin recruitment, primary screen, cell-based, luminescence, 7a,25-OHC stimulation, uHTS. 7a,25-OHC stimulated. inhibition, % at 5 µM. 360,000 tested, 0.81% active. AID 651636, 2012; in the data active = inhibition above about 38%;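 note: enzyme fragment complementation signal reports receptor beta-arrestin coupling in cells; 0% = agonist plus DMSO wells and 100% = wells without agonist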
Active calls of the source: *; · = not tested or not shown. Shown are actives, neighbours in structure and some others; about 1.5% of the full set was active somewhere.

SMILES | APJ antagonist | CXCR6 block | CCR6 antag | APJ agonist | EBI2 antag
CCN1/C(=C\C=C2\C(=O)N(c3ccccc3)C(=S)N2C)Sc2ccccc21 | · | 40* | 63* | · | 25
Cc1ccc(/C=C/C(=O)NCCc2ccccc2)o1 | 15 | 7 | 83* | -3 | 6
Cc1c(C#N)c(O)n(C)c(=O)c1N=Nc1ccc(S(N)(=O)=O)cc1 | · | 25 | 52* | · | 2
CC(C(=O)c1ccc(Br)cc1)[n+]1cccc2ccccc21 (stereo unspecified) | 13 | -11 | 18 | -2 | 0
Cc1ccc(S(=O)(=O)N/N=C/c2cccc([N+](=O)[O-])c2)cc1 | 51* | 9 | 37 | -9 | -9
Nc1c(S(=O)(=O)c2cccs2)c2nc3ccccc3nc2n1/N=C/c1cccc(O)c1 | -3 | 11 | -6 | 4 | 58*
CC(=O)C1(C)C(=O)N(c2ccc(F)cc2)C(=O)N1c1ccc(F)cc1 (stereo unspecified) | · | 3 | 9 | · | -3
Cc1cccc(N2CCN(C(=O)Cn3sc4nc(C)cc(C)c4c3=O)CC2C)c1 (stereo unspecified) | 6 | 8 | 72* | 8 | 7
CC(C)(C)c1ccc(CN2N=Nc3ccccc3S2(=O)=O)cc1 | 33 | 49* | 64* | 9 | 7
Cc1[nH]c2ccccc2c1C(C#N)(C#N)C1C(=O)c2ccccc2C1=O | 12 | 43* | 45 | -4 | -24
Cn1c(N)c(C(=O)c2cc(-c3ccccn3)nc3ccccc23)c(=O)[nH]c1=O | 56* | 4 | -1 | 4 | -1
O=C1c2cccnc2-c2ncccc21 | 4 | -5 | 13 | -3 | -4
CCCCCCN1C[C@H](n2cc(C3CC3)nn2)[C@@H](O)C[C@@H]1c1ccc(OC)cc1 | · | -5 | · | · | 10
O=[N+]([O-])c1ccc(N=Cc2sc3ccccc3c2O)cc1 | 1 | -8 | 52* | -3 | 2
Cc1ccc(N=C2C(=O)Nc3ccccc32)cc1C | 14 | 10 | 52* | -9 | 0
C#CC(=O)N(c1cccc(OC)c1)C(C(=O)NC1CCCC1)c1cccs1 (stereo unspecified) | 5 | 18 | 26 | 1 | 53*
Nc1cccc2c1C(=O)N(C(=O)/C=C/c1cccc(Br)c1)C2=O | · | 38* | 64* | · | 2
CN(C(=O)c1cccc(NC(=O)Cc2ccc(NC(=O)C3CCCN(C(=O)C4CCC4)C3)cc2)c1)C1CCC1 (stereo unspecified) | · | 3 | 4 | · | -10
CCC(C)c1ccccc1N1CC(C(=O)Nc2ccc(N3CCOCC3)cc2)CC1=O (stereo unspecified) | 12 | -1 | -2 | 0 | 0
CC1(C)CC(=O)C2=C(C1)Nc1ccccc1N=C2 | 58* | · | · | -31 | ·
O=C(O)c1cc(O)c2c(c1)[C@@H]([C@H]1c3cc(C(=O)O)cc(O)c3C(=O)c3c(O[C@@H]4O[C@H](CO)[C@@H](O)[C@H](O)[C@H]4O)cccc31)c1cccc(OC3O[C@H](CO)[C@@H](O)[C@H](O)[C@H]3O)c1C2=O (stereo partly specified) | 22 | -10 | 79* | 4 | -15
O=C(COc1ccc(-c2ccccc2)cc1)N1CCN(C(=O)c2cccnc2)CC1 | 3 | 0 | -11 | 0 | 2
C=CCN1C=C/C(=C\C=C(C#N)C#N)c2ccccc21 | 70* | 46* | 74* | -16 | 26
CC(=O)c1cccc(Nc2nc(-c3cccnc3)cs2)c1 | -10 | -1 | 2 | 0 | 20
COC(=O)C(C)n1cnc2c(nnn2-c2cccc(OC)c2)c1=O (stereo unspecified) | 18 | -3 | 2 | -5 | -13
SMILES | APJ antagonist | CXCR6 block | CCR6 antag | APJ agonist | EBI2 antag
CCOc1ccc(/C=C2\SC(N3CCc4ccccc4C3)=NC2=O)cc1 | 15 | 14 | -3 | -1 | 65*
O=C(NNc1c2ccccc2nc2ccccc12)c1cccc(O)c1 | 27 | 24 | 60* | -1 | 1
Cc1cc(NC(=O)c2ccccc2F)n(-c2nc3ccccc3[nH]2)n1 | 33 | 11 | 24 | -2 | -1
COc1cc(CC(=O)OCC(=O)NC2CCCCC2C)cc(OC)c1OC (stereo unspecified) | 5 | 5 | 7 | -3 | 10
C[C@H]1CC[C@]2(O[C@@H](CCO)C[C@H](O)[C@H]2O)O1 | 11 | -2 | -4 | -1 | -14
CCOc1ccccc1CNC(=O)c1nn(CC)cc1[N+](=O)[O-] | -3 | -6 | -3 | -2 | -6
CC1CCN(S(=O)(=O)c2ccc(C(=O)N3CCOCC3)cc2)CC1 | 7 | 1 | 3 | 13 | 1
O=C(c1cccc(NS(=O)(=O)c2ccc(F)c(F)c2)c1)N1CCCCC1 | -7 | -5 | 6 | 12 | -20
CS(=O)(=O)N(CC(=O)N1CCOCC1)c1cc(C(F)(F)F)ccc1Cl | 4 | -6 | -4 | -2 | -5
CCN1/C(=C/C(C)=C/c2sc3ccccc3[n+]2CC)Sc2ccccc21 | 56* | 57* | 62* | 0 | 30
CS(=O)(=O)c1ccc(S(=O)CC(=O)Oc2ccc(Cl)cc2)c([N+](=O)[O-])c1 (stereo unspecified) | -9 | · | 61* | -4 | ·
O=C(COc1ccc2c3c(c(=O)oc2c1)CCCC3)NCc1ccccn1 | 31 | -2 | 9 | -3 | -9
Cc1cc(N(C)/N=C/c2ccccc2O)nc(-c2ccccc2O)n1 | 12 | 42* | 56* | -1 | 13
CC(C)(C)C(=O)c1c(N)[nH]c(C(=O)c2ccccc2)c1-c1ccc(C(F)(F)F)cc1 | · | 8 | · | · | 13
CCCc1sc(N/N=C/c2ccccn2)nc1-c1ccc(F)cc1 | 18 | 37 | 69* | -6 | 17
O=C(N/N=C/c1cc([N+](=O)[O-])ccc1O)C1CCCCC1 | 25 | 32 | 40 | -6 | 76*
CCCCCCN1C=C/C(=C\C=C(C#N)C#N)c2ccccc21 | 65* | 61* | 77* | -7 | 38
CN(NC(=O)C(=O)NCc1ccco1)C(=O)Nc1ccc(Cl)cc1 | · | -3 | · | · | 9
C=C(CN(C)C)C(=O)c1ccc(C)cc1C | · | 88* | 108* | · | 10
COc1cc2c(cc1OC)C(c1ccc(Cl)cc1)=NCC2 | -19 | 7 | 17 | 0 | 6
O=C(O)c1ccccc1NS(=O)(=O)c1ccc(N/N=C/c2ccc(O)c(O)c2)c([N+](=O)[O-])c1 | · | 22 | 50* | · | 6
CC(C)(C)c1cc(C(=O)NCC(=O)OCC(=O)c2cccc([N+](=O)[O-])c2)cc(C(C)(C)C)c1 | 35 | 34 | 57* | -8 | -4
C=CCOC(=O)Nc1nc(CCNC(=O)OC(C)(C)C)c(C(=O)OC)s1 | · | · | · | · | -5
